Screening results: PubChem BioAssay, several laboratories
NR1D1 modulator: modulates human Rev-erb alpha binding to DNA; P20393; Rev-erbα–FITC-DNA binding, fluorescence polarization, 90 min; activity, % at 10 µM; 370,000 tested, 0.79% active;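 active = activity above about 14%, limit read from the data; passing the limit was not always enough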;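 also: 0% = DMSO wells with 35 nM protein and 100% = DMSO wells with 750 nM protein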
PG9 binder: binds the HIV-1 gp120 antibody PG9 | TR-FRET gp120-PG9 antibody binding | inhibition, % at 6.7 µM | 360,000 tested, 0.43% active | AID 624416; in the data active = inhibition above about 8.5%
NR2E3 ag-1: activates human photoreceptor nuclear receptor NR2E3; Q9Y5X4; GST-NR2E3/biotin-RetCOR TR-FRET, 1536-well; inhibition of corepressor binding, % at 4.78 µM; 320,000 tested, 0.12% active; AID 2300;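 active = percent inhibition above the cutoff of mean plus 3 SD of all tested compounds, set per screening campaign, cut at about 20% in these data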;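 also: 0% = DMSO wells and 100% = biotin wells as full block of FRET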
Target sequence (Q9Y5X4 whole entry, looked up): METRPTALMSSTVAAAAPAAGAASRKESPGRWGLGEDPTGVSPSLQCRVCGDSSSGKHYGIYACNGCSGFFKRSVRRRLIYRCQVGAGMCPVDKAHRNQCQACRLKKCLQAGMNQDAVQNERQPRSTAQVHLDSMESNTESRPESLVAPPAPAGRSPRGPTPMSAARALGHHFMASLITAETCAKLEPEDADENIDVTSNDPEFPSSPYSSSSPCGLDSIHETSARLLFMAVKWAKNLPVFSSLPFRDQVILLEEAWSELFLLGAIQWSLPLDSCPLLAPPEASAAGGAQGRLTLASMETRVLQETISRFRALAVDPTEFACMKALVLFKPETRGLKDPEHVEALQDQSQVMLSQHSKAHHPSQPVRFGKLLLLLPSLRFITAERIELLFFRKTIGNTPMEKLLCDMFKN
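Test system: GST-NR2E3 and biotin-RetCOR proteins | Quantity: 1.35 nM GST-tagged NR2E3 final | Medium: Tris pH 7.5 | Also added: 7 nM biotin-RetCOR | Dosing: Compound at 4.8 µM, single dose | Timing: 5 h at 4 °C | Detection: Time-resolved FRET | Read-out basis: Percent inhibition | Benchmarks: Biotin wells as high control, 0.6% DMSO wells as low control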
MC4R antag cAMP: blocks human MC4R cAMP signaling. MC4R-expressing cells, MTII-stimulated cAMP, LANCE TR-FRET. inhibition, % at 6.5 µM. 360,000 tested, 0.48% active. AID 540295;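 active = inhibition above its plate's cutoff, the mean of tested wells on that plate plus 3 SD, cut at about 29% in these data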;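 also: 0% = Melanotan II alone and 100% = Melanotan II plus saturating MCL0020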
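System – human MC4R-expressing U2OS cells · Also added – Melanotan II · Dosing – one concentration, 6.5 µM nominal · Timing – 30-min compound, 1-h challenge, 1-h detection, room temperature · Measured by – Eu-cAMP/anti-cAMP TR-FRET, emission 671 nm · Replicates – singlicate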
MC4R barr agon: human MC4R agonism via beta-arrestin. 360,000 tested, 0.98% active. U2OS MC4R beta-arrestin complementation, luminescence; percent of melanotan II response, DMSO zero. activation, % at 8.9 µM. P32245;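 active = activation above a per-plate cutoff, the mean activation of sample wells on that plate plus 3 SD, cut at about 8% in these data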
NR2E3 ag-2: human photoreceptor-specific nuclear receptor agonism; inhibition of corepressor binding, % at 3.98 µM; 360,000 tested, 0.35% active; Q9Y5X4; CHO-S Gal4-NCOR/VP16-NR2E3 two-hybrid, luciferase;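 active = inhibition above the mean of all tested compounds plus 3 SD, cut at about 70% in these data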;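 also: 0% = DMSO with NR2E3 transfected cells and 100% = cells lacking NR2E3 construct; higher means lower luciferase signal from less NR2E3 corepressor binding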
The depositor's hits bear a star; . = not tested or not shown. In the library only some 2.7% were active in any assay of this set; here they are far more common.

SMILES	NR1D1 modulator	PG9 binder	NR2E3 ag-1	MC4R antag cAMP	MC4R barr agon	NR2E3 ag-2
O=C(Nc1cc(Cl)ccc1N1CCOCC1)c1ccco1	1.2	1.8	.	2.9	-2.8	5.2
CC(=O)N1CCc2cc(S(=O)(=O)NCCC3=CCCCC3)ccc21	-6.9	-0.7	-2.0	0.0	-1.1	81.4*
Cc1cc(C)cc(NC(=O)COc2coc(CN3CCc4ccccc43)cc2=O)c1	0.5	-3.7	-4.4	3.7	9.2*	20.2
COc1cc(C(=O)OCC(=O)NCCC2=CCCCC2)ccc1OCC(C)C	-0.9	-1.6	-0.5	1.9	9.2*	-19.3
O=C1N/C(=C/c2ccc(N3CCCC3)cc2)C(=O)N1c1ccccc1	7.3	-4.8	-1.9	-11.6	8.5*	-9.1
C(/C=C/c1ccccc1)=N/N1CCN(c2ccccc2)CC1	3.4	0.4	0.7	-0.8	-1.7	-48.4
COc1ccc(NC(=O)Cn2cnc3ccccc3c2=O)cc1OC	-4.4	1.4	-2.6	-1.1	-4.7	-2.5
O=C1Nc2ccccc2S/C1=C/Nc1cccc(Cl)c1	6.0	-5.8	0.1	-3.7	13.2*	-26.3
COc1ccc(CN2CCN(CC(O)Cn3c4ccccc4c4ccccc43)CC2)cc1 (centres undefined)	1.6	-0.8	2.6	11.6	9.5*	-11.5
O=C(C1=C(O)C(=O)N(CC2CCCO2)C1c1ccccc1Cl)c1ccco1 (centres undefined)	-6.7	6.8	13.3	-0.7	0.7	-23.2
O=C(/C=C/c1ccccc1)OCC(=O)c1c[nH]c2ccccc12	0.3	-3.5	.	2.6	9.3*	6.6
C/C(=N/OCc1ccc(Br)cc1)c1ccccn1	-3.5	-1.3	4.8	-3.3	8.6*	-78.8
CC(C)(C)c1ccc(C(=O)NCc2ccc(Cl)cc2)cc1	-3.9	0.2	1.5	-5.2	3.0	-6.1
O=C(C[C@@H]1C=C[C@H](NS(=O)(=O)c2ccccc2F)[C@@H](CO)O1)NCCCN1CCOCC1	-3.7	0.3	.	.	.	.
COc1cc(/C=C2/C(=N)N3C=CSC3=NC2=O)ccc1OCCCOc1cc(C)ccc1C	-3.7	0.7	1.5	9.0	31.5*	-31.7
CCOC(=O)N1CCN(c2nc(-c3ccco3)cc(C(F)(F)F)n2)CC1	9.9	0.3	1.5	5.6	1.4	-21.3
O=C(Nc1ccc(SC(F)F)cc1)c1ccc2c(=O)n3c(nc2c1)CCC3	-4.0	-0.8	-1.1	-11.2	5.9	-47.4
O=C(Nc1nccs1)c1sc2cc(Cl)ccc2c1Cl	-8.0	1.1	-0.3	0.9	10.1*	-66.8
Cc1ccc(C2=NS(=O)(=O)N(C)C(C(=O)Nc3cc(C)n(CC(=O)N4CCC(C)CC4)n3)=C2)cc1	-3.9	-0.6	1.2	-4.4	-2.6	16.2
CC(=O)c1ccc(NC(=O)CN2CCN(S(=O)(=O)c3ccc4ccccc4c3)CC2)cc1	-7.1	-3.2	2.1	10.5	-1.5	2.4
Fc1ccc(CNC(=S)NC2CCCCC2)cc1	2.0	-0.1	2.8	11.2	-0.1	-9.5
COc1ccc(CNC(=O)Cc2nn(C)c(=O)c3ccccc23)cc1	1.7	0.6	-3.8	-3.9	0.0	101.6*
COc1ccc(N(C(=O)Cn2nnc(-c3ccc(F)cc3)n2)C(C)C(=O)NC2CCCC2)cc1 (centres undefined)	-3.0	-1.5	3.2	11.7	0.8	-13.8
Cc1cccnc1Nc1nc(-c2ccccc2)cs1	-1.3	0.6	-3.0	2.0	-0.1	-136.1
COc1ccc(/C=N/Nc2cc(C)nc3ccc(Br)cc23)cc1	-1.2	-2.1	-1.8	7.0	15.7*	-17.9
CCn1c(CSc2nc3ccccc3s2)nnc1SCC(N)=O	-1.8	1.7	4.0	3.0	-0.1	-23.1
COc1cccc(C2CC(c3ccc(Cl)cc3Cl)Nc3nc(N)nn32)c1 (centres undefined)	4.1	-2.3	2.0	11.4	9.2*	-15.9
Cc1cccc2c1NC(=O)C2(c1ccc(O)cc1)c1ccc(O)cc1	1.8	0.3	-1.3	-18.0	86.8*	5.5
